An excerpt weighted towards active compounds, which were near 9.6% of everything screened.
L major viab – Leishmania major promastigote growth inhibition, primary screen; AID 1063, 2008; Leishmania major promastigotes, resazurin fluorescence viability; hit rate 9% among 200,000; inhibition, % at 10 µM; in the data active = inhibition above about 50%;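 also: promastigotes grown with compound for 44 hours at 28 °C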
APP 5UTR inh – inhibitors of APP translation via 5'UTR reporter, primary screen, APP 5'UTR luciferase, SH-SY5Y cells; SH-SY5Y APP 5'UTR-luciferase reporter, luminescence; inhibition, % at 2 µM; hit rate 0.82% among 190,000; AID 1285, 2008;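 active = inhibition above a set limit, derived from the sample mean plus 3 SD, cut at about 45% in these data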
BaF3 parental – parental Ba/F3 cell viability inhibition, counter-screen for JAK2V617F inhibitor project, murine pro-B, CellTiter-Glo luminescence; CellTiter-Glo ATP luminescence; AID 1486, 2009; hit rate 1.1% among 220,000; inhibition, % at 5.6 µM;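 active = inhibition above a per-campaign cutoff, the mean inhibition of all tested compounds plus 3 SD, cut at about 27% in these data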;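 also: 0% = DMSO wells and 100% = JAK Inhibitor I control wells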
MT stabilize HCS – microtubule stabilizers in HeLa cells, primary screen, imaging, high-content imaging | HeLa tubulin immunostaining HCS, 24 h; share of cells brighter than vehicle mean+2SD | % tubulin-high responders, % at 10 µM | hit rate 0.83% among 200,000 | AID 2205, 2009;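 active = plate Z-score above 3 for both tubulin-high and condensed-nucleus cell shares, with cell loss under 80%, at 10 µM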;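 also: anti alpha tubulin signal scored within the nucleus-defined area of each cell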
Ba/F3 V617F tox – reduced viability of JAK2V617F-dependent Ba/F3 cells, primary screen, JAK2V617F inhibitor project, cell-based, Ba/F3 EpoR-JAK2V617F, luminescence; hit rate 1.1% among 220,000; AID 1446, 2008; ATP luminescence; inhibition, % at 5.6 µM;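 active = inhibition above the campaign mean plus 3 SD over all tested compounds, cut at about 24% in these data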;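 also: cytokine-independent growth of Ba/F3 cells driven by EpoR plus mutant JAK2; 0% = DMSO-treated cells and 100% = JAK inhibitor I control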
b-catenin transl – modulators of beta-catenin nuclear translocation, primary screen, imaging, HeLa cells, immunofluorescence, high-content. hit rate 0.3% among 190,000. nuclear translocation activity, % at 5 µM. AID 1665, 2009;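 active = nuclear translocation activity above 50% at 5 µM, with a well cell count of 50 or more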;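 also: per-cell ratio of nuclear to cytoplasmic median beta-catenin stain intensity; plate controls were DMSO negative control for no effect and GSK-3 inhibitor IX positive control for full effect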
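test system = HeLa cells, endogenous beta-catenin | dosing = single 5 µM dose plus 0.02–20 µM confirmation series | times = compound treatment 24 h, 37°C, 5% CO2 | technique = beta-catenin immunofluorescence imaging with DAPI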
Active calls of the source: *.

What do the screens show for `Cc1ccc(Nc2ncnc3ccccc23)cc1`?
L major viab: 36; APP 5UTR inh: -149; BaF3 parental: 12; MT stabilize HCS: 1; Ba/F3 V617F tox: 1; b-catenin transl: 1

Results for CCN1CCN(c2cc(N3CCc4ccccc4C3)c(F)cc2[N+](=O)[O-])CC1 ?
L major viab: 61*; APP 5UTR inh: -23; BaF3 parental: 11; MT stabilize HCS: 7; Ba/F3 V617F tox: 5; b-catenin transl: -3

How did Cc1cc2nc(-c3ccc(SCC(=O)N4CCc5ccccc54)nc3)[nH]c2cc1C do in these assays?
L major viab: 86*; APP 5UTR inh: -110; BaF3 parental: 5; MT stabilize HCS: 7; Ba/F3 V617F tox: 0; b-catenin transl: 1

How did Cc1cc(=O)oc2cc(Oc3ccc([N+](=O)[O-])cc3[N+](=O)[O-])ccc12 do in these assays?
L major viab: 86*; APP 5UTR inh: 1; BaF3 parental: 4; MT stabilize HCS: 4; Ba/F3 V617F tox: 2; b-catenin transl: 1

How did Cc1ccc(C2c3c(-c4ccccc4O)n[nH]c3C(=O)N2Cc2ccncc2)cc1 (configuration not stated) do in these assays?
L major viab: 46; APP 5UTR inh: -8; BaF3 parental: 13; MT stabilize HCS: 27*; Ba/F3 V617F tox: 6; b-catenin transl: -1

Results for C(=N\N1CCOCC1)/c1nc(-c2ccccc2)n2ccccc12 ?
L major viab: 2; APP 5UTR inh: 14; BaF3 parental: 1; MT stabilize HCS: 2; Ba/F3 V617F tox: 3; b-catenin transl: 7

Results for CCOc1ccc(S(=O)(=O)n2cnc3cc(C)c(C)cc32)cc1 ?
L major viab: 15; APP 5UTR inh: 3; BaF3 parental: 50*; MT stabilize HCS: 6; Ba/F3 V617F tox: 40*; b-catenin transl: -2

How did O=C(CSc1cccc[n+]1[O-])c1ccc(Cl)s1 do in these assays?
L major viab: 0; APP 5UTR inh: -8; BaF3 parental: 4; MT stabilize HCS: 3; Ba/F3 V617F tox: 2; b-catenin transl: -9

What do the screens show for `CCCCC(=O)OCc1nc(N)nc(Nc2ccccc2C)n1`?
L major viab: 63*; APP 5UTR inh: -6; BaF3 parental: 6; MT stabilize HCS: 2; Ba/F3 V617F tox: 2; b-catenin transl: 2

How did COc1ccc2cc3cc(C(=O)Nc4ccc5c(c4)OCO5)oc3nc2c1 do in these assays?
L major viab: 100*; APP 5UTR inh: -8; BaF3 parental: -1; MT stabilize HCS: 2; Ba/F3 V617F tox: -4; b-catenin transl: 1

Results for Cc1cc(C)c2nc(NNC(=O)c3cc(=O)c4ccccc4o3)sc2c1 ?
L major viab: -14; APP 5UTR inh: 1; BaF3 parental: -4; MT stabilize HCS: 3; Ba/F3 V617F tox: -4; b-catenin transl: -3

How did c1ccc(CN2CCN(c3nc(NCc4ccco4)c4ccccc4n3)CC2)cc1 do in these assays?
L major viab: 100*; APP 5UTR inh: -9; BaF3 parental: 8; MT stabilize HCS: 2; Ba/F3 V617F tox: 2; b-catenin transl: -1

How did Cc1ccc(/C=N/NC(=O)c2ccc3nc[nH]c3c2)o1 do in these assays?
BaF3 parental: 2; Ba/F3 V617F tox: 4; b-catenin transl: -2

What do the screens show for `O=C(Nc1ccc2c(c1)OCO2)NC1CCN(Cc2ccccc2)CC1`?
L major viab: 78*; APP 5UTR inh: -25; BaF3 parental: 2; MT stabilize HCS: 3; Ba/F3 V617F tox: -3

What do the screens show for `COc1cc(/C=C2/C(=O)N(c3ccccc3)N=C2C)ccc1OS(=O)(=O)c1ccccc1`?
L major viab: 87*; APP 5UTR inh: -20; BaF3 parental: 4; MT stabilize HCS: 7; Ba/F3 V617F tox: 3; b-catenin transl: -6

What do the screens show for `Fc1ccc(C2CCCCN2Cc2nc(CC3CC3)no2)cc1` (configuration not stated)?
L major viab: 27; APP 5UTR inh: 20; BaF3 parental: 5; MT stabilize HCS: 2; Ba/F3 V617F tox: 0; b-catenin transl: 2

How did Cc1ccc(C)c(NC(=O)CCC(=O)NNC(=O)c2cccc([N+](=O)[O-])c2)c1 do in these assays?
L major viab: -5; APP 5UTR inh: -15; BaF3 parental: 7; MT stabilize HCS: 3; Ba/F3 V617F tox: 3; b-catenin transl: 1

Results for Cn1c(=O)[nH]c(=O)c2c1nc1n2CCCN1Cc1ccccc1 ?
BaF3 parental: 1; Ba/F3 V617F tox: 2; b-catenin transl: 1

What do the screens show for `CC(C)C1CC(CCN)(Cc2ccccc2)CCO1` (configuration not stated)?
L major viab: -1; APP 5UTR inh: 0; BaF3 parental: 1; MT stabilize HCS: 3; Ba/F3 V617F tox: -4; b-catenin transl: -1

What do the screens show for `CCCCNCCOc1ccccc1-c1ccccc1`?
L major viab: 97*; APP 5UTR inh: -23; BaF3 parental: 6; MT stabilize HCS: 5; Ba/F3 V617F tox: -2; b-catenin transl: 2

Results for CCOC(=O)Nc1c(C(=O)OC)[nH]c2cc(OC)ccc12 ?
L major viab: 2; APP 5UTR inh: -3; BaF3 parental: 18; MT stabilize HCS: 36*; Ba/F3 V617F tox: 17; b-catenin transl: 4

How did CCNc1nnc(CCn2nc(C)c(Br)c2C)s1 do in these assays?
L major viab: -3; APP 5UTR inh: 19; BaF3 parental: -1; MT stabilize HCS: 2; Ba/F3 V617F tox: 1; b-catenin transl: 0

How did CCCCCn1c(=O)c(-c2nc3ccccc3[nH]2)c(O)c2ccccc21 do in these assays?
L major viab: 56*; APP 5UTR inh: 12; BaF3 parental: 12; MT stabilize HCS: 3; Ba/F3 V617F tox: 2; b-catenin transl: -1

How did O=C(CN(C(=O)CSc1nnc(COc2ccccc2)o1)c1ccc(F)cc1)NC1CCCC1 do in these assays?
L major viab: 19; APP 5UTR inh: 4; BaF3 parental: 8; MT stabilize HCS: 6; Ba/F3 V617F tox: 3; b-catenin transl: -2

Results for O=C(CSc1ccc(F)cc1)Nc1ccc(C2SCCS2)cc1 ?
BaF3 parental: 0; Ba/F3 V617F tox: 0; b-catenin transl: 1

Results for COc1ccc(CN2C(=O)CS/C2=N/N=C/c2cccs2)cc1 ?
BaF3 parental: 5; Ba/F3 V617F tox: -1; b-catenin transl: 0

Results for CCn1c2ccccc2c2cc(NS(=O)(=O)c3ccccc3C)ccc21 ?
L major viab: 5; APP 5UTR inh: -16; BaF3 parental: 4; MT stabilize HCS: 43; Ba/F3 V617F tox: 6

How did Cc1ccc(-n2c(-c3ccccc3)c[n+]3c2CCC3)cc1 do in these assays?
L major viab: 98*; APP 5UTR inh: -1; BaF3 parental: 68*; MT stabilize HCS: 4; Ba/F3 V617F tox: 77*; b-catenin transl: 0

Bioassay records (PubChem BioAssay)
